TPT1 inh: C. albicans TPT1 enzyme inhibition. recombinant caTPT1, FP RNA substrate dephosphorylation. inhibition, % at 5 µM. actives 0.81% (n = 300,000). AID 1962;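 active = inhibition above the mean of all tested compounds plus 3 SD, set per screening campaign, cut at about 24% in these data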;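 also: plate controls were DMSO alone for no effect and ferristatin control at 100 nM for full effect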
Rpn11 inh: blocks the human proteasome subunit Rpn11; human 26S proteasome, Ub4-pepOG fluorescence polarization; 20S core pre-blocked with epoxomicin; inhibition, % at 20 µM; actives 0.59% (n = 360,000);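 active = inhibition at 20 µM, scaled to each plate's controls, above about 33%, limit read from the data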
CSN deneddyl inh: inhibitors of human CSN-mediated cullin deneddylation; Purified CSN, SCF-Nedd8-OG deneddylation, fluorescence polarization; inhibition, % at 12.5 µM; actives 0.38% (n = 360,000);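 active = pattern-corrected inhibition above about 35%, with an unprinted fluorescence ratio check between 0.5 and 1.5, limit read from the data, passing the limit was not always enough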;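 also: 0% = enzyme with substrate and 100% = substrate without enzyme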
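Assay system: purified human Csn5 enzyme expressed in HEK293T cells; Input: 0.24 nM Csn5 enzyme, final concentration; Reagent: 10 nM SCFSkp2-Nedd8OG; Compound dosing: 12.5 µM single point; Times: reaction 90 min, room temperature; Technique: fluorescence polarization readout.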
HNF4A DNA FP: change in binding of human HNF4 alpha to DNA; activity change, % at 10 µM; HNF4a-FITC DNA binding, fluorescence polarization, 1 h; P41235; actives 0.3% (n = 360,000); in the data active = activity change above about 30%, passing the limit was not always enough
SENP1 inh: SENP1 (human) catalytic domain inhibition | recombinant SENP1 catalytic domain, CyPet-SUMO1-YPet FRET cleavage | inhibition, % at 10 µM | actives 0.21% (n = 360,000);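 active = inhibition at least 30% at 10 µM, raw YFP signal under a set limit, fluorescence ratio 0.5 to 1.5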;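 also: 0% = enzyme with DMSO and 100% = no enzyme wells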
Target sequence (Q9P0U3 419-644 limits assumed): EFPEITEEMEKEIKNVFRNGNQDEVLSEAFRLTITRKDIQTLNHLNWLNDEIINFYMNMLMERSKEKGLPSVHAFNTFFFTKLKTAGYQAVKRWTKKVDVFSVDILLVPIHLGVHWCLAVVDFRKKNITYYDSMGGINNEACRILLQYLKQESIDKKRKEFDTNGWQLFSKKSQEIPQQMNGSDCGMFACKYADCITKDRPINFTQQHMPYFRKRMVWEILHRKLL
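Controls: no-enzyme wells low, DMSO-plus-enzyme wells high control. Test system: human recombinant His6-tagged SENP1 catalytic domain enzyme. Reagent: SFCypet-SUMO1-SFYpet FRET protein substrate, 25 nM final. Doses: one dose per compound, 10 µM, 0.5% DMSO. Detection: FRET, CFP and YFP emission. Timing: 50 min reaction at room temperature.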
ATG4B inhibitor: inhibitors of human ATG4B cysteine protease; Q9Y4P1; ATG4B cleavage of LC3-PLA2, NBD-HPC fluorescence, 1 h; inhibition, % at 8.33 µM; actives 0.51% (n = 340,000); AID 504462
Rpn11 confirm: confirmation of human proteasome Rpn11 inhibitors; shares compounds with Rpn11 inh; purified human 26S proteasome, Ub4-pepOG fluorescence polarization; proteasome pretreated with epoxomicin; inhibition, % at 20 µM; actives 29% (n = 1,900); AID 602318
MMP-2 counter: blocks human MMP-2, flagging nonselective RPN11 hits | shares compounds with Rpn11 inh | recombinant MMP-2, FRET peptide cleavage fluorescence | inhibition, % at 20 µM | actives 4% (n = 1,900);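 also: human MMP-2 activated beforehand with APMA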
Thrombin FP: blocks bovine thrombin, flagging nonselective RPN11 hits | actives 13% (n = 1,900) | AID 602333 | inhibition, % at 20 µM | shares compounds with Rpn11 inh | bovine thrombin cleavage of Ub4-pepOG, fluorescence polarization;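 active = mean inhibition at least 40% at 20 µM, or signal 3 deviations below plate average, so some actives read negative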;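 also: plate controls were thrombin with DMSO for no effect and buffer wells lacking thrombin for full effect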
* marks the source's active call; other numbers are inactive results; nt = no result given; + = active, no number. Most compounds without a hit are left out; they make up all but 2% or so of the library. Rule as the data show it, unless noted: active = inhibition above about 40%; inactive = the rest.

SMILES	TPT1 inh	Rpn11 inh	CSN deneddyl inh	HNF4A DNA FP	SENP1 inh	ATG4B inhibitor	Rpn11 confirm	MMP-2 counter	Thrombin FP
COc1ccc(-c2ccc3c(N)c(C(=O)NC(C)C)sc3n2)cc1OC	0	2	-3	1	-38	-7	nt	nt	nt
CCn1ncc(S(=O)(=O)N2CCN(c3cccc(OC)c3)CC2)c1C	3	-3	-2	1	1	8	nt	nt	nt
COCC(=O)N1CCC2CC1c1cc(Cl)ccc12 (stereo not given)	nt	-3	7	3	-2	-1	nt	nt	nt
COC(=O)c1sc(N2C(=O)C(O)=C(C(=O)c3ccc(C)o3)C2c2cccs2)nc1C (stereo not given)	10	49*	19	20	-61	0	5	12	-26
COc1ccc2nc(C)cc(Nc3ccc(C)cc3)c2c1	nt	-1	3	2	0	6	nt	nt	nt
CCc1ccc(C(=O)NNc2cc(Cl)cc(Cl)c2)cc1	-1	1	-1	-1	2	11	nt	nt	nt
O=C(O)CN1C(=O)/C(=C/c2ccc(N3CCCCC3)o2)SC1=S	9	38	8	-9	-10	-5	nt	nt	nt
C=CC[N+](C)(C)CCN1C(=O)C2C(c3ccccc3)C=CC(c3ccccc3)C2C1=O (stereo not given)	-2	-10	2	-4	12	3	nt	nt	nt
Cc1nnsc1C(=O)NC1CCCc2c1cnn2-c1ccc(F)cc1F (stereo not given)	3	42*	-3	6	-7	-2	12	-48	-3
FC(F)(F)c1ccccc1Cc1c(-c2cccc(Br)c2)nc2c3ccccc3ccn12	nt	42*	6	16	-16	nt	10	-2	11
CC1Cc2ccccc2N1C(=O)c1ccc(N2CCCCC2)c([N+](=O)[O-])c1 (stereo not given)	-2	33*	1	-2	5	19	-3	-3	-1
O=C1N/C(=C/c2cccn2-c2ccccc2)C(=O)N1Cc1ccc(F)cc1	8	42*	5	8	-27	1	14	-25	-4
CN1CCN(C(=O)c2cccc(-c3ccc4nccn4c3)c2)CC1	nt	2	3	0	0	nt	nt	nt	nt
Cc1cccc(C(C)C)c1NC(=O)COC(=O)CNS(=O)(=O)c1ccccc1	2	-3	0	-3	1	-9	nt	nt	nt
COc1ccc(/C=C2\CCCC3C2=NN(C(=O)CSc2ncn[nH]2)C3c2ccc(OC)cc2)cc1 (stereo not given)	6	41*	-1	-1	9	30	-16	-28	-14
CC(C)CCOc1ccc(/C=N/N2C(=O)CSC2=S)cc1	3	39*	4	0	-6	26	-11	32	-9
Cn1c(CCNC(=O)c2ccc(Cl)cc2)n[nH]c1=S	-3	41*	1	0	2	-3	8	0	-3
C#CCOCCOCCOCCNc1nc(N2CCN(C(=O)[C@H]([C@@H](C)CC)n3cc([C@@H](N)Cc4ccc(O)cc4)nn3)CC2)nc(N2CCN(C(=O)[C@H](Cc3cc4ccccc4[nH]3)n3cc([C@@H](N)CC(C)C)nn3)CC2)n1	0	64*	20	20	-18	-5	9	38	-9
Cc1nc2ccccc2c2oc(C(=O)N3CCC(N4CCCCC4)CC3)cc12	7	58*	16	16	-41	-14	18	-36	2
O=C1CSC(=S)N1N=Cc1c[nH]c2ccc(Br)cc12	nt	61*	6	19	-34	nt	25	20	17
COc1ccc(CNC(=O)C(C)OC(=O)c2cccn2C)cc1 (stereo not given)	1	+	6	14	0	-9	-3	11	-13
COc1ccc(S(=O)(=O)N2CCCCCC2)cc1NC(=O)CN(C)Cc1ccc2c(c1)OCO2	nt	2	0	1	0	-36	nt	nt	nt

Source: PubChem BioAssay
